From ChEMBL document CHEMBL4689842, “EUbOPEN Chemogenomics Library wave 1” (2021)

Test system: Fibroblast
Assay: Multiplex assay against human fibroblast
Format: toxicity, cell-based
Procedure, shortened: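 With compound added, live cells were imaged on a CQ1 microscope at 37°C and 5% CO2; staining with Hoechst33342, BioTracker Green Microtubule Cytoskeleton Dye, MitoTracker Red and Annexin V Alexa Fluor 680 had been done at seeding. The CellPathfinder machine-learning gating scheme split cells into Hoechst high-intensity objects or normal cells, normal cells into healthy, pyknosed or fragmented nuclei, and pyknosed cells into mitotic or apoptotic. The tubulin, mitochondrial-mass and membrane-permeability phenotypes are per cents of healthy-nucleus cells.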

[1] = 12 h, 1 µM, compound concentration 1 uM, replicate 1
[2] = 12 h, 1 µM, compound concentration 1 uM, replicate 2
[3] = 12 h, 10 µM, compound concentration 10 uM, replicate 1
[4] = 12 h, 10 µM, compound concentration 10 uM, replicate 2
[5] = 24 h, 1 µM, compound concentration 1 uM, replicate 1
[6] = 24 h, 1 µM, compound concentration 1 uM, replicate 2
[7] = 24 h, 10 µM, compound concentration 10 uM, replicate 1
[8] = 24 h, 10 µM, compound concentration 10 uM, replicate 2
[9] = 48 h, 1 µM, compound concentration 1 uM, replicate 1
[10] = 48 h, 1 µM, compound concentration 1 uM, replicate 2
[11] = 48 h, 10 µM, compound concentration 10 uM, replicate 1
[12] = 48 h, 10 µM, compound concentration 10 uM, replicate 2

Structure (SMILES): CC(C)N1CCC(C)(C)c2cc(C#Cc3ccc(C(=O)O)cc3)ccc21
- Population Apoptotic (%) [1]: 89%
- Population Fragmented Nuclei (%) [1]: 42%
- Population Healthy Nuclei (%) [1]: 41%
- Population Hoechst High Intensity Objects (%) [1]: 41%
- Population Membrane Permeable-Phenotype (%) [1]: 30%
- Population Mitochondria Different-Phenotype (%) [1]: 6%
- Population Mitotic Cells (%) [1]: 10%
- Population Normal (%) [1]: 58%
- Population Pyknosed Nuclei (%) [1]: 15%
- Population Tubulin-Different-Phenotype (%) [1]: 46%
- Total Cell Count [1]: 207
- Population Apoptotic (%) [2]: 20%
- Population Fragmented Nuclei (%) [2]: 16%
- Population Healthy Nuclei (%) [2]: 75%
- Population Hoechst High Intensity Objects (%) [2]: 13%
- Population Membrane Permeable-Phenotype (%) [2]: 6%
- Population Mitochondria Different-Phenotype (%) [2]: 15%
- Population Mitotic Cells (%) [2]: 80%
- Population Normal (%) [2]: 86%
- Population Pyknosed Nuclei (%) [2]: 8%
- Population Tubulin-Different-Phenotype (%) [2]: 20%
- Total Cell Count [2]: 69
- Population Apoptotic (%) [3]: 75%
- Population Fragmented Nuclei (%) [3]: 89%
- Population Healthy Nuclei (%) [3]: 6%
- Population Hoechst High Intensity Objects (%) [3]: 76%
- Population Membrane Permeable-Phenotype (%) [3]: 14%
- Population Mitochondria Different-Phenotype (%) [3]: 0%
- Population Mitotic Cells (%) [3]: 25%
- Population Normal (%) [3]: 23%
- Population Pyknosed Nuclei (%) [3]: 3%
- Population Tubulin-Different-Phenotype (%) [3]: 7%
- Total Cell Count [3]: 898
- Population Apoptotic (%) [4]: 0%
- Population Fragmented Nuclei (%) [4]: 55%
- Population Healthy Nuclei (%) [4]: 44%
- Population Hoechst High Intensity Objects (%) [4]: 71%
- Population Membrane Permeable-Phenotype (%) [4]: 4%
- Population Mitochondria Different-Phenotype (%) [4]: 14%
- Population Mitotic Cells (%) [4]: 0%
- Population Normal (%) [4]: 28%
- Population Pyknosed Nuclei (%) [4]: 0%
- Population Tubulin-Different-Phenotype (%) [4]: 28%
- Total Cell Count [4]: 327
- Population Apoptotic (%) [5]: 85%
- Population Fragmented Nuclei (%) [5]: 39%
- Population Healthy Nuclei (%) [5]: 48%
- Population Hoechst High Intensity Objects (%) [5]: 41%
- Population Membrane Permeable-Phenotype (%) [5]: 29%
- Population Mitochondria Different-Phenotype (%) [5]: 1%
- Population Mitotic Cells (%) [5]: 14%
- Population Normal (%) [5]: 58%
- Population Pyknosed Nuclei (%) [5]: 11%
- Population Tubulin-Different-Phenotype (%) [5]: 38%
- Total Cell Count [5]: 202
- Population Apoptotic (%) [6]: 50%
- Population Fragmented Nuclei (%) [6]: 18%
- Population Healthy Nuclei (%) [6]: 76%
- Population Hoechst High Intensity Objects (%) [6]: 4%
- Population Membrane Permeable-Phenotype (%) [6]: 3%
- Population Mitochondria Different-Phenotype (%) [6]: 10%
- Population Mitotic Cells (%) [6]: 50%
- Population Normal (%) [6]: 95%
- Population Pyknosed Nuclei (%) [6]: 5%
- Population Tubulin-Different-Phenotype (%) [6]: 18%
- Total Cell Count [6]: 81
- Population Apoptotic (%) [7]: 72%
- Population Fragmented Nuclei (%) [7]: 86%
- Population Healthy Nuclei (%) [7]: 7%
- Population Hoechst High Intensity Objects (%) [7]: 78%
- Population Membrane Permeable-Phenotype (%) [7]: 33%
- Population Mitochondria Different-Phenotype (%) [7]: 0%
- Population Mitotic Cells (%) [7]: 27%
- Population Normal (%) [7]: 21%
- Population Pyknosed Nuclei (%) [7]: 5%
- Population Tubulin-Different-Phenotype (%) [7]: 20%
- Total Cell Count [7]: 921
- Population Apoptotic (%) [8]: 100%
- Population Fragmented Nuclei (%) [8]: 49%
- Population Healthy Nuclei (%) [8]: 47%
- Population Hoechst High Intensity Objects (%) [8]: 66%
- Population Membrane Permeable-Phenotype (%) [8]: 3%
- Population Mitochondria Different-Phenotype (%) [8]: 3%
- Population Mitotic Cells (%) [8]: 0%
- Population Normal (%) [8]: 33%
- Population Pyknosed Nuclei (%) [8]: 2%
- Population Tubulin-Different-Phenotype (%) [8]: 26%
- Total Cell Count [8]: 352
- Population Apoptotic (%) [9]: 57%
- Population Fragmented Nuclei (%) [9]: 47%
- Population Healthy Nuclei (%) [9]: 45%
- Population Hoechst High Intensity Objects (%) [9]: 45%
- Population Membrane Permeable-Phenotype (%) [9]: 29%
- Population Mitochondria Different-Phenotype (%) [9]: 0%
- Population Mitotic Cells (%) [9]: 42%
- Population Normal (%) [9]: 54%
- Population Pyknosed Nuclei (%) [9]: 6%
- Population Tubulin-Different-Phenotype (%) [9]: 29%
- Total Cell Count [9]: 202
- Population Apoptotic (%) [10]: 0%
- Population Fragmented Nuclei (%) [10]: 57%
- Population Healthy Nuclei (%) [10]: 42%
- Population Hoechst High Intensity Objects (%) [10]: 35%
- Population Membrane Permeable-Phenotype (%) [10]: 14%
- Population Mitochondria Different-Phenotype (%) [10]: 5%
- Population Mitotic Cells (%) [10]: 100%
- Population Normal (%) [10]: 64%
- Population Pyknosed Nuclei (%) [10]: 0%
- Population Tubulin-Different-Phenotype (%) [10]: 25%
- Total Cell Count [10]: 198
- Population Apoptotic (%) [11]: 60%
- Population Fragmented Nuclei (%) [11]: 90%
- Population Healthy Nuclei (%) [11]: 6%
- Population Hoechst High Intensity Objects (%) [11]: 77%
- Population Membrane Permeable-Phenotype (%) [11]: 25%
- Population Mitochondria Different-Phenotype (%) [11]: 0%
- Population Mitotic Cells (%) [11]: 40%
- Population Normal (%) [11]: 22%
- Population Pyknosed Nuclei (%) [11]: 2%
- Population Tubulin-Different-Phenotype (%) [11]: 18%
- Total Cell Count [11]: 1050
- Population Apoptotic (%) [12]: 0%
- Population Fragmented Nuclei (%) [12]: 93%
- Population Hoechst High Intensity Objects (%) [12]: 84%
- Population Membrane Permeable-Phenotype (%) [12]: 20%
- Population Mitochondria Different-Phenotype (%) [12]: 10%
- Population Mitotic Cells (%) [12]: 0%
- Population Normal (%) [12]: 15%
- Population Pyknosed Nuclei (%) [12]: 0%
- Population Tubulin-Different-Phenotype (%) [12]: 10%
- Total Cell Count [12]: 961

Structure (SMILES): Cl.Cl.NC1(c2ccc(-c3nc4ccn5c(=O)[nH]nc5c4cc3-c3ccccc3)cc2)CCC1
- Population Apoptotic (%) [1]: 71%
- Population Fragmented Nuclei (%) [1]: 35%
- Population Healthy Nuclei (%) [1]: 48%
- Population Hoechst High Intensity Objects (%) [1]: 42%
- Population Membrane Permeable-Phenotype (%) [1]: 4%
- Population Mitotic Cells (%) [1]: 28%
- Population Normal (%) [1]: 57%
- Population Pyknosed Nuclei (%) [1]: 15%
- Population Tubulin-Different-Phenotype (%) [1]: 6%
- Total Cell Count [1]: 437
- Population Apoptotic (%) [2]: 87%
- Population Fragmented Nuclei (%) [2]: 55%
- Population Healthy Nuclei (%) [2]: 35%
- Population Hoechst High Intensity Objects (%) [2]: 45%
- Population Membrane Permeable-Phenotype (%) [2]: 19%
- Population Mitochondria Different-Phenotype (%) [2]: 0%
- Population Mitotic Cells (%) [2]: 12%
- Population Normal (%) [2]: 54%
- Population Pyknosed Nuclei (%) [2]: 9%
- Population Tubulin-Different-Phenotype (%) [2]: 16%
- Total Cell Count [2]: 161
- Population Apoptotic (%) [3]: 37%
- Population Fragmented Nuclei (%) [3]: 19%
- Population Healthy Nuclei (%) [3]: 38%
- Population Hoechst High Intensity Objects (%) [3]: 49%
- Population Membrane Permeable-Phenotype (%) [3]: 7%
- Population Mitochondria Different-Phenotype (%) [3]: 4%
- Population Mitotic Cells (%) [3]: 62%
- Population Normal (%) [3]: 50%
- Population Pyknosed Nuclei (%) [3]: 41%
- Population Tubulin-Different-Phenotype (%) [3]: 42%
- Total Cell Count [3]: 610
- Population Apoptotic (%) [4]: 80%
- Population Fragmented Nuclei (%) [4]: 71%
- Population Healthy Nuclei (%) [4]: 14%
- Population Hoechst High Intensity Objects (%) [4]: 69%
- Population Membrane Permeable-Phenotype (%) [4]: 0%
- Population Mitochondria Different-Phenotype (%) [4]: 40%
- Population Mitotic Cells (%) [4]: 20%
- Population Normal (%) [4]: 30%
- Population Pyknosed Nuclei (%) [4]: 14%
- Population Tubulin-Different-Phenotype (%) [4]: 20%
- Total Cell Count [4]: 114
- Population Apoptotic (%) [5]: 45%
- Population Fragmented Nuclei (%) [5]: 33%
- Population Healthy Nuclei (%) [5]: 51%
- Population Hoechst High Intensity Objects (%) [5]: 49%
- Population Membrane Permeable-Phenotype (%) [5]: 1%
- Population Mitochondria Different-Phenotype (%) [5]: 1%
- Population Mitotic Cells (%) [5]: 54%
- Population Normal (%) [5]: 50%
- Population Pyknosed Nuclei (%) [5]: 15%
- Population Tubulin-Different-Phenotype (%) [5]: 9%
- Total Cell Count [5]: 428
- Population Apoptotic (%) [6]: 57%
- Population Fragmented Nuclei (%) [6]: 57%
- Population Healthy Nuclei (%) [6]: 32%
- Population Hoechst High Intensity Objects (%) [6]: 51%
- Population Membrane Permeable-Phenotype (%) [6]: 8%
- Population Mitochondria Different-Phenotype (%) [6]: 0%
- Population Mitotic Cells (%) [6]: 42%
- Population Normal (%) [6]: 48%
- Population Pyknosed Nuclei (%) [6]: 9%
- Population Tubulin-Different-Phenotype (%) [6]: 16%
- Total Cell Count [6]: 157
- Population Apoptotic (%) [7]: 24%
- Population Fragmented Nuclei (%) [7]: 17%
- Population Healthy Nuclei (%) [7]: 38%
- Population Hoechst High Intensity Objects (%) [7]: 53%
- Population Membrane Permeable-Phenotype (%) [7]: 5%
- Population Mitochondria Different-Phenotype (%) [7]: 10%
- Population Mitotic Cells (%) [7]: 75%
- Population Normal (%) [7]: 46%
- Population Pyknosed Nuclei (%) [7]: 44%
- Population Tubulin-Different-Phenotype (%) [7]: 42%
- Total Cell Count [7]: 622
- Population Apoptotic (%) [8]: 83%
- Population Fragmented Nuclei (%) [8]: 70%
- Population Healthy Nuclei (%) [8]: 14%
- Population Hoechst High Intensity Objects (%) [8]: 57%
- Population Membrane Permeable-Phenotype (%) [8]: 50%
- Population Mitochondria Different-Phenotype (%) [8]: 33%
- Population Mitotic Cells (%) [8]: 16%
- Population Normal (%) [8]: 42%
- Population Pyknosed Nuclei (%) [8]: 14%
- Population Tubulin-Different-Phenotype (%) [8]: 16%
- Total Cell Count [8]: 97
